Active and inactive are the calls of the source. No cut-off for these calls is given here.
Legend:
iNKT [1] = test: Immunostimulatory activity in B6 mouse iNKT cells assessed as induction of IFN-gamma production incubated for 16 hrs followed by brefeldin A addition measured after 2 hrs by flow cytometric analysis in presence of ionomycin (reference value: 0.6%); type: functional
Mus musculus [2] = test: Immunostimulatory activity in B6 mouse assessed as induction of IL-4 production in serum at 100 ug/kg, ip measured up to 12 hrs by ELISA; type: functional, organism-based
Method in brief: (§1)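 Glycolipid given intraperitoneally to B6 mice at 100 μg/kg. Serum IFN-γ and IL-4 measured at several time points after injection. Two mice per group, each mouse's serum assayed individually at each time.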

Mus musculus [3] = test: Immunostimulatory activity in B6 mouse assessed as induction of IL-4 production in serum at 100 ug/kg, ip measured after 12 hrs by ELISA; type: functional, organism-based; method in brief: as §1
iNKT [4] = test: Immunostimulatory activity in B6 mouse iNKT cells assessed as induction of IFN-gamma production at 1000 ng/ml incubated for 16 hrs followed by brefeldin A addition measured after 2 hrs by flow cytometric analysis (reference value: 0.6%); type: functional
Method in brief: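 Mouse splenocytes stimulated with glycolipid in vitro; IFN-γ measured in cells gated as CD3+DX5+CD1d tetramer+ NKT cells. Control cells held in complete 1640 medium only; PMA plus ionomycin used as positive control.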

Mus musculus [5] = test: Immunostimulatory activity in B6 mouse assessed as induction of IFN-gamma production in serum at 100 ug/kg, ip by ELISA; type: functional, organism-based; method in brief: as §1
Mus musculus [6] = test: Immunostimulatory activity in B6 mouse assessed as induction of IFN-gamma production in serum at 100 ug/kg, ip measured at 6 to 24 hrs by ELISA; type: functional; method in brief: as §1
Mus musculus [7] = test: Immunostimulatory activity in B6 mouse assessed as induction of IL-4 production in serum at 100 ug/kg, ip measured at 3 hrs by ELISA; type: functional, organism-based; method in brief: as §1
Mus musculus [8] = test: Immunostimulatory activity in B6 mouse assessed as induction of IFN-gamma production in serum at 100 ug/kg, ip after 24 hrs by ELISA; type: functional; method in brief: as §1

CCCCCCCCCCCCCC(=O)O[C@@H]1[C@@H](C)[C@@]2(O)[C@@H](C=C(CO)C[C@]3(O)C(=O)C(C)=C[C@@H]23)[C@@H]2C(C)(C)[C@]12OC(C)=O [PHORBOL MYRISTATE ACETATE]
Activity (iNKT [1]): 8.5%

CCCCCCCCCCCCCC[C@@H](O)[C@@H](O)[C@H](CO[C@H]1S[C@H](CO)[C@H](O)[C@H](O)[C@H]1O)NC(=O)CCCCCCCCCCCCC
Activity (Mus musculus [2]): inactive
Activity (Mus musculus [3]): inactive
Activity (iNKT [4]): 6%
Activity (Mus musculus [5]): Active

CCCCCCCCCCCCCCCCCCCCCCCCCC(=O)N[C@@H](CO[C@H]1O[C@H](CO)[C@H](O)[C@H](O)[C@H]1O)[C@H](O)[C@H](O)CCCCCCCCCCCCCC [RGI-7000]
Activity (Mus musculus [6]): 2127 pg/mL
Activity (iNKT [4]): 4.1%
Activity (Mus musculus [7]): Active

CCCCCCCCCCCCCC[C@@H](O)[C@@H](O)[C@H](CO[C@H]1S[C@H](CO)[C@H](O)[C@H](O)[C@H]1O)NC(=O)CCCCCCC
Activity (Mus musculus [3]): inactive
Activity (iNKT [4]): 1.4%
Activity (Mus musculus [5]): inactive

CCCCCCCCCCCCCCCCCCCCCCCCCC(=O)N[C@@H](CO[C@H]1S[C@H](CO)[C@H](O)[C@H](O)[C@H]1O)[C@H](O)[C@H](O)CCCCCCCCCCCCCC
Activity (Mus musculus [8]): 1722 pg/mL
Activity (Mus musculus [2]): Active
Activity (Mus musculus [3]): inactive
Activity (iNKT [4]): 8.5%
